Published values pooled from the literature.
Compare with care: the assays were run in different laboratories.
Target: Cannabinoid receptor 2 (CNR2, Homo sapiens, UniProt P34972)

SMILES	test	conditions	quantity	result
CCOC(=O)[C@](CC)(CCC[S+]([O-])CCOCCOCCNC(=O)OC(C)(C)C)NC(=O)c1ccc(C2CC2)c(Cc2ccc(F)cc2)n1 (stereo partly drawn)	cAMP, agonist	–	EC50	7.9 nM
Cc1nc([C@@](C)(CC2CC2)NC(=O)c2cc(OCC(F)(F)F)c(C3CC3)cn2)no1	cAMP, agonist	–	EC50	8 nM
CC1(C)C(C(=O)c2cn(CCCCCF)c3ccccc23)C1(C)C	GTPγS binding, agonist, radiometric	cell membranes	EC50	145 nM
NC(=O)[C@@H]1CC(F)(F)CN1C(=O)c1ccc(N2CC(F)(F)C2)c(OCC2CC2)n1	cAMP, agonist	–	EC50	3 nM
CC1CCC(NC(=O)c2cc3cc(Br)cnc3n(CCN3CCOCC3)c2=O)CC1 (stereo not drawn)	ligand displacement, radioligand	–	IC50	4.95 nM
CCOC(=O)C(CC)(CCCSCCOCCOCCOCCNC(=O)OC(C)(C)C)NC(=O)c1ccc(C2CC2)c(Cc2ccc(F)cc2)n1 (stereo not drawn)	cAMP, agonist	–	EC50	10 nM
CCCCCn1cc(C(=O)C2C(C)(C)C2(C)C)c2ccccc21	GTPγS binding, agonist, radiometric	cell membranes	EC50	334 nM
COc1ccc(-c2cnc3c(c2)cc(C(=O)NC2CCC(C)CC2)c(=O)n3CCN2CCOCC2)cc1 (stereo not drawn)	ligand displacement, radioligand	–	IC50	5.56 nM
C[C@H]1CC[C@H]2[C@H](C1)c1c(O)cc(-c3csc4ccccc34)cc1OC2(C)C	GTPγS binding, agonist, radiometric	cell membranes	EC50	16000 nM
